Bioassay records: PubChem, several laboratories
An excerpt weighted towards active compounds, which were near 0.74% of everything screened.
Biofilm kill mix: clotrimazole potentiators killing C. albicans biofilm, primary screen, 4-compound mixtures | C. albicans biofilm persisters + clotrimazole, fluorescence viability; primary screen in compound mixtures of four per well | inhibition, % at 7.6 µM | 120,000 tested, 0.02% active;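 active = inhibition above 30.3% in the primary screen of four-compound pools, then above 30% when the compound was retested; inconclusive = passed the primary limit but could not be retested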;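 also: compounds exposed to preformed 24 h biofilms for 48 h; 0% = untreated biofilm control and 100% = clotrimazole plus chlorhexidine kill blank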
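Probe or stimulus – Clotrimazole 50 µg/mL co-treatment · System – C. albicans biofilms · Schedule – 24 h biofilm formation, then 48 h compound exposure, 37 °C · Evaluation – percent inhibition of biofilm viability · Technique – 2-h Alamar Blue fluorescence, 535/590 nm excitation/emission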
RGS8-Gao: RGS8-Galphao binding modulators, primary screen, biochemical, multiplexed bead flow cytometry | 220,000 tested, 0.34% active | actives lie on both sides | response (percent of control binding), % at 10 µM | AID 1423, 2008 | Guanine nucleotide-binding protein G(o) subunit alpha (Homo sapiens), P09471; in the data active = response below about 60% or above about 140%; inactive = in between;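 also: Galphao activated as the GDP aluminium fluoride complex binding bead-coupled RGS8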
Target sequence (P09471 whole entry, looked up): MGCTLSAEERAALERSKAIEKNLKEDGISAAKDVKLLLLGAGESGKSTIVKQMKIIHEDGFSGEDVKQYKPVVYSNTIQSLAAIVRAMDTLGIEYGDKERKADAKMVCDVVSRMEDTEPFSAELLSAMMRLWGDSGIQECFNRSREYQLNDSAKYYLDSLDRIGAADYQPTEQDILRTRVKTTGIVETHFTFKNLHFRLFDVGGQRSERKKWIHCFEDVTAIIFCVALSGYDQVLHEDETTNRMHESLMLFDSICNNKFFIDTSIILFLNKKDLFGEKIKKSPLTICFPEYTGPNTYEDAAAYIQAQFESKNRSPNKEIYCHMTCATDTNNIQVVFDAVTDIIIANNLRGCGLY
RGS16-Gao: modulators of RGS16 binding to Galphao, primary screen, biochemical, human proteins, multiplexed bead flow cytometry; Regulator of G-protein signaling 16 (Homo sapiens) + Guanine nucleotide-binding protein …; bead-based flow cytometry RGS16-Galphao binding, fluorescence; actives lie on both sides; binding response (% of control), % at 10 µM; 220,000 tested, 0.38% active;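 also: Galphao activated by GDP with aluminum fluoride before binding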
RGS4-Gao reg: modulators of RGS4 binding to Galphao, primary screen, biochemical, multiplexed bead flow cytometry | actives lie on both sides | Guanine nucleotide-binding protein G(o) subunit alpha (Homo sapiens), P09471 | 220,000 tested, 0.33% active | AID 1415, 2008 | binding response (% of control), % at 10 µM; in the data active = binding response below about 49% or above about 150%; inactive = in between;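 also: fluorescent Galphao activated with aluminum fluoride binding bead-coupled RGS4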
RGS7-Gao reg: RGS7-Galphao binding modulators, primary screen, biochemical, multiplexed bead flow cytometry | actives lie on both sides | Guanine nucleotide-binding protein G(o) subunit alpha (Homo sapiens), P09471 | AID 1439, 2008 | binding response (% of control), % at 10 µM | 220,000 tested, 0.35% active; in the data active = binding response below about 49% or above about 150%; inconclusive = no clear call, values can overlap the other calls; inactive = in between;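 also: fluorescent Galphao held in activated GDP-AlF4 state binding bead-coupled RGS7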
RGS4-Gao HTS: modulators of RGS–Galpha-o binding, primary screen, biochemical, multiplexed beads, flow cytometry, RGS4/7/8/16/19 | shares compounds with RGS16-Gao | multiplexed bead flow cytometry | RGS4–Galpha-o binding response, % at 10 µM | 1,600 tested, 99% active;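 also: fluorescently labeled Galpha-o bound to GDP with aluminium fluoride binding biotinylated RGS beads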
Target sequence (P09471 whole entry, looked up): as above
Target sequence (P49798 whole entry, looked up): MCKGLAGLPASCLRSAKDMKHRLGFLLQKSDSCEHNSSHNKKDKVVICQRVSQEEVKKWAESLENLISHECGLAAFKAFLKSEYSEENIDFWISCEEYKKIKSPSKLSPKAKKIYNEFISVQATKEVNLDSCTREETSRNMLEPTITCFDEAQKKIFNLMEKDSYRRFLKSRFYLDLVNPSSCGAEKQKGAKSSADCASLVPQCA
Avidin counter: disruption of biotin probe capture by avidin, counter-screen for RGS protein interaction modulators, biochemical, flow cytometry, bead-based. shares compounds with RGS16-Gao. streptavidin beads, fluorescein-biotin binding. inhibition, % at 10 µM. 1,700 tested, under 10 active. AID 1783, 2009;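 active = inhibition above 50%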;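 also: median green fluorescence of gated singlet beads compared with DMSO control wells; 0% = DMSO wells and 100% = complete loss of bead fluorescence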
RGS8-Gao confirm: RGS8-Galphao binding modulators, confirmation, biochemical, multiplexed bead flow cytometry, single concentration; AID 1836, 2009; binding response (% of control), % at 10 µM; bead-based flow cytometry RGS8-Galphao binding, fluorescence; actives lie on both sides; 1,700 tested, 3% active; shares compounds with RGS16-Gao; in the data active = binding response below about 72% or above about 130%; inactive = in between;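 also: Galphao activated as GDP AlF4 complex before binding bead RGS8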
RGS7-Gao single: RGS7-Galphao binding modulators, confirmation, biochemical, multiplexed bead flow cytometry, single concentration; 1,700 tested, 7.8% active; shares compounds with RGS16-Gao; bead-based flow cytometry RGS7-Galphao binding; actives lie on both sides; response (percent of control binding), % at 10 µM; in the data active = response below about 75% or above about 130%; inactive = in between;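 also: fluorescent Galphao activated with GDP and aluminum fluoride binding bead-coupled RGS7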
RGS16-Gao single: modulators of RGS16-Galphao protein binding, confirmation, biochemical, single concentration, multiplexed bead flow cytometry; bead-based flow cytometry; actives lie on both sides; AID 1838, 2009; shares compounds with RGS16-Gao; 1,700 tested, 4% active; response (% of control binding), % at 10 µM; in the data active = response below about 74% or above about 130%; inactive = in between;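 also: Galphao activated as the GDP aluminium fluoride complex binding bead-coupled RGS16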
RGS4-Gao confirm: modulators of RGS4-Galphao protein binding, confirmation, biochemical, single concentration, multiplexed bead flow cytometry. shares compounds with RGS16-Gao. actives lie on both sides. binding response (% of control), % at 10 µM. 1,700 tested, 4% active. AID 1840, 2009; in the data active = binding response below about 74% or above about 130%; inactive = in between
RGS19-Gao conf: regulators of RGS19-Galphao binding, confirmation, biochemical, single point, multiplexed bead flow cytometry; shares compounds with RGS16-Gao; bead-based flow cytometry RGS19-Galphao binding; actives lie on both sides; response (percent of control binding), % at 10 µM; 1,700 tested, 5% active; AID 1841, 2009; in the data active = response below about 50% or above about 160%; inactive = in between;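 also: 100% = no compound control and 0% = blank background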
* hit, by the source's call; [ ] = dose if it differs, or a comment. Unless noted, no rule for the calls is given here.

Cc1ccc(NC(=O)CN(C)Cc2nc3c(Br)cc(Br)cc3c(=O)[nH]2)cc1 was read as Biofilm kill mix 11, RGS8-Gao 103, RGS16-Gao 106, RGS4-Gao reg 102 and RGS7-Gao reg 104.
For CCOc1ccccc1NC1=C(Cl)C(=O)N(c2ccccc2)C1=O the results were Biofilm kill mix 16, RGS8-Gao 104, RGS16-Gao 103, RGS4-Gao reg 98 and RGS7-Gao reg 103.
For COc1ccc(C(NC(C)=O)c2ccc3cccnc3c2O)c(OC)c1 (stereo unspecified) the results were Biofilm kill mix 20, RGS8-Gao 47*, RGS16-Gao 15, RGS4-Gao reg 55, RGS7-Gao reg 56, RGS4-Gao HTS 55*, Avidin counter 2, RGS8-Gao confirm 98, RGS7-Gao single 93, RGS16-Gao single 98, RGS4-Gao confirm 97 and RGS19-Gao conf 86.
COc1ccccc1/C=C/C=C1\Oc2c(ccc(O)c2CN2CCN(CCO)CC2)C1=O was read as Biofilm kill mix 10, RGS8-Gao 146*[activator], RGS16-Gao 284, RGS4-Gao reg 218*[activator], RGS7-Gao reg 246*[activator], Avidin counter 1, RGS8-Gao confirm 104, RGS7-Gao single 107, RGS16-Gao single 101, RGS4-Gao confirm 101 and RGS19-Gao conf 80.
For COCCCNCCCOc1ccc(C)cc1Br the results were Biofilm kill mix -8, RGS8-Gao 112, RGS16-Gao 123, RGS4-Gao reg 100 and RGS7-Gao reg 103.
Screening O=C(CSc1nccc(-c2cccs2)n1)Nc1ccccc1 returned Biofilm kill mix 15, RGS8-Gao 99, RGS16-Gao 103, RGS4-Gao reg 103 and RGS7-Gao reg inconclusive.
For O=C(C1CCC(CNS(=O)(=O)c2cccs2)CC1)N1CCCCC1 (stereo unspecified) the results were RGS8-Gao 93, RGS16-Gao 55, RGS4-Gao reg 93 and RGS7-Gao reg 95.
For COc1ccc(OC)c(C2=NOC(C(=O)Nc3cccc(C(C)=O)c3)C2)c1 (stereo unspecified) the results were RGS8-Gao 99, RGS16-Gao 118, RGS4-Gao reg 157*[activator], RGS7-Gao reg 303*[activator], Avidin counter 3, RGS8-Gao confirm 93, RGS7-Gao single 88, RGS16-Gao single 91, RGS4-Gao confirm 93 and RGS19-Gao conf 93.
O=C(NCc1ccccc1)c1ccc(C(=O)N(C2CCCCC2)C2CCCCC2)cc1 was read as Avidin counter -1, RGS8-Gao confirm 93, RGS7-Gao single 86, RGS16-Gao single 90, RGS4-Gao confirm 93 and RGS19-Gao conf 86.
Cc1ccc(C(=O)N/N=C2\SCC(=O)N2c2cc(C)ccc2C)cc1 was read as Biofilm kill mix 18, RGS8-Gao 74, RGS16-Gao 22*, RGS4-Gao reg 81, RGS7-Gao reg 83, RGS4-Gao HTS 81*, Avidin counter -2, RGS8-Gao confirm 109, RGS7-Gao single 107, RGS16-Gao single 108, RGS4-Gao confirm 106 and RGS19-Gao conf 108.
Screening Cc1ccc(-n2ncc3c(=O)[nH]c(SCC(=O)N4CCCC4)nc32)cc1C returned Biofilm kill mix -3, RGS8-Gao 103, RGS16-Gao 106, RGS4-Gao reg 102 and RGS7-Gao reg 102.
Screening Cc1ccc2c(c1)NC(c1cccs1)C1=C(CC(C)(C)CC1=O)N2 (stereo unspecified) returned Biofilm kill mix -1, RGS8-Gao 101, RGS16-Gao 102, RGS4-Gao reg 99 and RGS7-Gao reg 97.
`Cc1nc([N+](=O)[O-])c(C(=O)OCc2cccc(Br)c2)n1C` gave Biofilm kill mix 12, RGS8-Gao 104, RGS16-Gao 104, RGS4-Gao reg 105 and RGS7-Gao reg 102.
CCOC(=O)c1c(NC(=O)c2cc(-c3ccc(O)cc3)on2)sc(C(C)=O)c1C was read as Biofilm kill mix 1, RGS8-Gao 110, RGS16-Gao 344*[activator], RGS4-Gao reg 258*[activator], RGS7-Gao reg 122, Avidin counter -1, RGS8-Gao confirm 106, RGS7-Gao single 145*[activator], RGS16-Gao single 196*[activator], RGS4-Gao confirm 152*[activator] and RGS19-Gao conf 433*[activator].
For COc1cc(-c2cc(C(=O)NN3CCN(C)CC3)c3ccccc3n2)cc(OC)c1OC the results were Biofilm kill mix -8, RGS8-Gao 133, RGS16-Gao 282*[activator], RGS4-Gao reg 111, RGS7-Gao reg 109, RGS4-Gao HTS 111*, Avidin counter 0, RGS8-Gao confirm 101, RGS7-Gao single 104, RGS16-Gao single 102, RGS4-Gao confirm 102 and RGS19-Gao conf 103.
